Test results as given in ChEMBL document CHEMBL1156597, “Structure-activity relationship of kahalalide F synthetic analogues” (J Med Chem, 2008).

Experiments:
LoVo [1] = assay: Cytotoxicity against human LoVo cells after 48 hrs by SRB assay; type: functional; settings: for CC50: read-out: LC50 (the source's name)
[2] = Cytotoxicity against human IGROV-ET cells after 48 hrs by SRB assay; type: functional; settings: for CC50: read-out: LC50 (the source's name)
Method in brief: (§1)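 Cells grown in RPMI 1640 with 10% FBS and penicillin/streptomycin at 37 °C and 5% CO₂, trypsinized, then seeded at 5 × 10³/well. After 18 h drug-free attachment, samples in DMSO/EtOH/PBS (0.5:0.5:99) were added for 48 h continuous exposure. Cells were fixed with cold TCA (1 h, 4 °C) and stained with SRB (10 min). Tris-solubilized stain read at 490 nm. Triplicate wells, mean ± SD; GI₅₀ derived.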

HT-29 = assay: Cytotoxicity against human HT29 cells after 48 hrs by SRB assay; type: functional, cell-based; settings: Homo sapiens, HT-29, 48 h; for CC50: read-out: LC50 (the source's name); method in brief: as §1
LNCaP = assay: Cytotoxicity against human LNcaP cells after 48 hrs by SRB assay; type: functional; settings: for CC50: read-out: LC50 (the source's name); method in brief: as §1
DU-145 = assay: Cytotoxicity against human DU145 cells after 48 hrs by SRB assay; type: functional, cell-based; settings: Homo sapiens, DU-145, 48 h; for CC50: read-out: LC50 (the source's name); method in brief: as §1
[3] = Cytotoxicity against human HeLa-APL cells after 48 hrs by SRB assay; type: functional; method in brief: as §1
LoVo [4] = assay: Cytotoxicity against human doxorubicin resistant LoVo cells after 48 hrs by SRB assay; type: functional; settings: for CC50: read-out: LC50 (the source's name); method in brief: as §1
HeLa = assay: Cytotoxicity against human HeLa cells after 48 hrs by SRB assay; type: functional; settings: read-out: LC50 (the source's name); method in brief: as §1
[5] = Cytotoxicity against human IGROV cells after 48 hrs by SRB assay; type: functional; settings: for CC50: read-out: LC50 (the source's name); method in brief: as §1
PANC-1 = assay: Cytotoxicity against human PANC1 cells after 48 hrs by SRB assay; type: functional; settings: PANC-1, 48 h; for CC50: read-out: LC50 (the source's name); method in brief: as §1
SK-MEL-28 = assay: Cytotoxicity against human SK-MEL-28 cells after 48 hrs by SRB assay; type: functional, cell-based; settings: Homo sapiens, SK-MEL-28, 48 h; for GI50: read-out: GI50; for CC50: read-out: LC50 (the source's name); method in brief: as §1
A549 = assay: Cytotoxicity against human A549 cells after 48 hrs by SRB assay; type: functional, cell-based; settings: Homo sapiens, A549, 48 h; for GI50: read-out: GI50; method in brief: as §1
K562 = assay: Cytotoxicity against human K562 cells after 48 hrs by SRB assay; type: functional; settings: K562, 48 h; for CC50: read-out: LC50 (the source's name); method in brief: as §1

| SMILES | GI50 (LoVo [1]) [nM] | TGI (LoVo [1]) [nM] | CC50 (LoVo [1]) [nM] | GI50 [2] [nM] | GI50 ([2]; read-out: GI50) [nM] | CC50 [2] [nM] | CC50 (HT-29) [nM] | CC50 (LNCaP) [nM] | GI50 (DU-145; read-out: GI50) [nM] | CC50 (DU-145) [nM] | LC50 (concentration giving 50% net cell kill) [3] [nM] | GI50 (LoVo [4]) [nM] | TGI (LoVo [4]) [nM] | CC50 (LoVo [4]) [nM] | CC50 (HeLa) [nM] | CC50 [5] [nM] | CC50 (PANC-1) [nM] | TGI (SK-MEL-28) [nM] | GI50 (SK-MEL-28) [nM] | CC50 (SK-MEL-28) [nM] | further results |
| --- | --- | --- | --- | --- | --- | --- | --- | --- | --- | --- | --- | --- | --- | --- | --- | --- | --- | --- | --- | --- | --- |
| C/C=C1\NC(=O)[C@H](Cc2ccccc2)NC(=O)[C@@H](C(C)C)NC(=O)[C@@H]([C@H](C)CC)NC(=O)[C@H](NC(=O)[C@H](NC(=O)[C@H](CCCN)NC(=O)[C@H]2CCCN2C(=O)[C@H](NC(=O)[C@@H](NC(=O)[C@@H](NC(=O)[C@@H](NC(=O)CCCC(C)C)C(C)C)[C@@H](C)O)C(C)C)C(C)C)[C@H](C)CC)[C@H](C)OC(=O)[C@H](C(C)C)NC1=O | 1300 | 3250 | 2090 | 529 | 2890 | 527 | 501 | 967 | 549 | 842 | 969 | 1760 | 2250 | 2880 | 1020 | 668 | 1590 | 1030 | 1000 | 1060 | GI50 (HT-29): 635 nM; TGI (HT-29): 728 nM; GI50 (LNCaP): 853 nM; TGI (LNCaP): 911 nM; GI50 (DU-145): 771 nM; GI50 [3]: 1040 nM; TGI [3]: 1510 nM; GI50 (PANC-1): 1510 nM; TGI (PANC-1): 1560 nM; LC50 (A549): 1040 nM; TGI (A549): 1180 nM; GI50 (A549): 1330 nM; CC50 (K562): 153 nM |
| C/C=C1\NC(=O)[C@H](Cc2ccccc2)NC(=O)[C@@H](C(C)C)NC(=O)[C@@H]([C@H](C)CC)NC(=O)[C@H](NC(=O)[C@H](NC(=O)[C@H](CCCN)NC(=O)[C@H]2CCCN2C(=O)[C@H](NC(=O)[C@@H](NC(=O)[C@@H](NC(=O)[C@@H](CC(C)C)NC(=O)CCCC(C)C)[C@@H](C)O)C(C)C)C(C)C)[C@H](C)CC)[C@H](C)OC(=O)[C@H](C(C)C)NC1=O | 608 | 842 | 856 | 298 | 1310 | 365 | 509 | 1130 | 1340 | 889 | 948 | 325 | 329 | 3370 | 955 | 5640 | 2790 | 1070 | 1090 | 1060 | GI50 (HT-29): 661 nM; TGI (HT-29): 728 nM; GI50 (LNCaP): 1790 nM; TGI (LNCaP): 2550 nM; TGI (DU-145): 1070 nM; GI50 [3]: 1000 nM; TGI [3]: 1460 nM; GI50 [5]: 845 nM; GI50 ([5]; read-out: GI50): 1050 nM; GI50 (PANC-1): 2910 nM; TGI (PANC-1): 5210 nM; LC50 (A549): 1080 nM; GI50 (K562): 2720 nM; TGI (K562): 2430 nM; CC50 (K562): 2180 nM |
| C/C=C1\NC(=O)[C@H](Cc2ccccc2)NC(=O)[C@@H](C(C)C)NC(=O)[C@@H]([C@@H](C)CC)NC(=O)[C@H](NC(=O)[C@H](NC(=O)[C@H](CCCN)NC(=O)[C@H]2CCCN2C(=O)[C@H](NC(=O)[C@@H](NC(=O)[C@@H](NC(=O)[C@H](NC(=O)CCCC(C)C)[C@@H](C)O)[C@@H](C)O)C(C)C)C(C)C)[C@@H](C)CC)[C@@H](C)OC(=O)[C@H](C(C)C)NC1=O | 367 | 727 | 896 | 231 | 1000 | 257 | 575 | 1140 | 1470 | 9290 | 977 | 325 | 327 | 331 | 1020 | 582 | 2810 | 1160 | 1220 | 1100 | GI50 (HT-29): 1060 nM; TGI (HT-29): 886 nM; GI50 (LNCaP): 1950 nM; TGI (LNCaP): 2580 nM; TGI (DU-145): 1150 nM; GI50 [3]: 1040 nM; TGI [3]: 1520 nM; GI50 [5]: 909 nM; GI50 ([5]; read-out: GI50): 1170 nM; GI50 (PANC-1): 3910 nM; TGI (PANC-1): 5260 nM; LC50 (A549): 1030 nM; TGI (A549): 1260 nM; GI50 (A549): 1550 nM; CC50 (K562): 2370 nM |
| C/C=C1\NC(=O)[C@H](Cc2ccccc2)NC(=O)[C@@H](C(C)C)NC(=O)[C@@H]([C@H](C)CC)NC(=O)[C@H](NC(=O)[C@H](NC(=O)[C@H](CCCN)NC(=O)[C@H]2Cc3ccccc3CN2C(=O)[C@H](NC(=O)[C@@H](NC(=O)[C@@H](NC(=O)[C@H](NC(=O)CC[C@@H](C)CC)C(C)C)[C@@H](C)O)C(C)C)C(C)C)[C@H](C)CC)[C@H](C)OC(=O)[C@H](C(C)C)NC1=O | 2620 | 2540 | 685 | 779 | 1060 | 527 | 426 | 1510 | 2390 | 1370 | 947 | 2290 | 2490 | 1740 | 1050 | 464 | 1950 | 3110 | 3630 | 1560 | TGI (DU-145): 2280 nM; GI50 [5]: 806 nM; GI50 ([5]; read-out: GI50): 1520 nM; LC50 (A549): 6500 nM; TGI (A549): 1540 nM; GI50 (A549): 1430 nM; CC50 (K562): 2100 nM |
